ChEMBL document CHEMBL1139226, “Partial retro-inverso, retro, and inverso modifications of hydrazide linked bifunctional peptides for opioid and cholecystokinin (CCK) receptors” (J Med Chem, 2007)

How the values were obtained:
[1] = biological target: T1, Gastrin/cholecystokinin type B receptor (Homo sapiens, UniProt P32239); assay: Activity at human CCK2 receptor expressed in HEK293 cells assessed as level of [3H]inositol produced relative to control; type: functional, cell-based
T1 sequence (P32239 whole entry): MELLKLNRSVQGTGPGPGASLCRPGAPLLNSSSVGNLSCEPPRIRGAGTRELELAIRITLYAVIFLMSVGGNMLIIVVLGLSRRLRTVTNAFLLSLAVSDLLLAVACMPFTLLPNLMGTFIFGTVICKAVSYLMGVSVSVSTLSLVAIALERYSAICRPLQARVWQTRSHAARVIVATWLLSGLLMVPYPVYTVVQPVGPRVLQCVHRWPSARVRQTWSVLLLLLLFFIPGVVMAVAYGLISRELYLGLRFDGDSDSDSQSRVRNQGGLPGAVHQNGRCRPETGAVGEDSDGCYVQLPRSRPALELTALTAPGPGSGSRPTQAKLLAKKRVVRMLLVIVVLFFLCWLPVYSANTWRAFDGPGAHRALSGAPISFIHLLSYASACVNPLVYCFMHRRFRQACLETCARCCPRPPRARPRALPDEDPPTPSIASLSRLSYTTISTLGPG

[2] = biological target: T2, Mu-type opioid receptor (Rattus norvegicus, UniProt P33535); assay: Displacement of [3H]DAMGO from rat mu opioid receptor expressed in HN9.10 cells; type: cell-based
T2 sequence (P33535 whole entry): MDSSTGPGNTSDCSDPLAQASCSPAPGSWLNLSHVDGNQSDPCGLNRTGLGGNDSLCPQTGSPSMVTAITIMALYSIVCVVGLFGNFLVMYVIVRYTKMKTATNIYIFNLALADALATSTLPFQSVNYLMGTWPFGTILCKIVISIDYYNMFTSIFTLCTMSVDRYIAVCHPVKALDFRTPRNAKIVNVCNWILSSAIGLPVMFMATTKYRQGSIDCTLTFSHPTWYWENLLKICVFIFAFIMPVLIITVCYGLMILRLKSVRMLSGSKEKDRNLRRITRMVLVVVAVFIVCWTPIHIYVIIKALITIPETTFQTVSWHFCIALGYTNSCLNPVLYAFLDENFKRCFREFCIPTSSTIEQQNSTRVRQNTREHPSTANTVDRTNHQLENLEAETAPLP

[3] = biological target: T3, Delta-type opioid receptor (Homo sapiens, UniProt P41143); assay: Activity at human delta opioid receptor expressed in CHO cells by [35S]GTP-gamma-S binding assay; type: functional, cell-based; conditions: for Log IC50: cho
T3 sequence (P41143 whole entry): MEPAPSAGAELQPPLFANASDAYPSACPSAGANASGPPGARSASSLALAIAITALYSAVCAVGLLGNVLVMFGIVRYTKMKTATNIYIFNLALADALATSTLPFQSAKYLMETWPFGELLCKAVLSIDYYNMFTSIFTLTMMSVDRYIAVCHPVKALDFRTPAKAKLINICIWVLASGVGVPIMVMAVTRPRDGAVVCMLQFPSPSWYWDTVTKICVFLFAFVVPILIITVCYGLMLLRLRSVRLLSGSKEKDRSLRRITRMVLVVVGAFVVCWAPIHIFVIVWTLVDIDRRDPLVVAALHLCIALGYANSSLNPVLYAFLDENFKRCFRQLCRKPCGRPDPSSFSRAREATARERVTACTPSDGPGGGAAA
How it was run: (§1)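 Receptors expressed in CHO cells; agonist-stimulated GTP-γ-S binding reported as net total bound/basal binding × 100. Log EC50 from nonlinear regression of at least two independent experiments.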

[4] = biological target: T2, Mu-type opioid receptor; assay: (§2) Activity at rat mu opioid receptor expressed in CHO cells by [35S]GTPgammaS binding assay; type: functional, cell-based; how it was run: as §1
[5] = biological target: T4, Cholecystokinin receptor type A (Homo sapiens, UniProt P32238); assay: Displacement of [125I]CCK8-SO3 from human CCK1 receptor expressed in HEK293 cells; type: cell-based
T4 sequence (P32238 whole entry): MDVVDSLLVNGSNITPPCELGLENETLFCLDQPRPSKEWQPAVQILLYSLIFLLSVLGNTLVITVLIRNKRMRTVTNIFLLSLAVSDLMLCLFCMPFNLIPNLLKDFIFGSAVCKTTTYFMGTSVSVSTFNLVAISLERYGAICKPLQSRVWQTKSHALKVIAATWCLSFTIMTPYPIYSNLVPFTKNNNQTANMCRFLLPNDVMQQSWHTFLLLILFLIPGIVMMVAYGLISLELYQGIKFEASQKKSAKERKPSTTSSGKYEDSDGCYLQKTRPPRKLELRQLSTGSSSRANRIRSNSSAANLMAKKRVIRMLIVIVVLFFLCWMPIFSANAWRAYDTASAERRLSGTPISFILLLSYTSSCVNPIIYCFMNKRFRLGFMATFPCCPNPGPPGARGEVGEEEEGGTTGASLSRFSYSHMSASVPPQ

[6] = biological target: T1, Gastrin/cholecystokinin type B receptor; assay: Displacement of [125I]CCK8-SO3 from human CCK2 receptor expressed in HEK293 cells; type: cell-based
[7] = biological target: T3, Delta-type opioid receptor; assay: Displacement of [3H]DPDPE from human delta opioid receptor expressed in HN9.10 cells; type: cell-based
[8] = biological target: Mu-type opioid receptor (Rattus norvegicus) (UniProt P33535); assay: as §2; type: functional, cell-based; how it was run: as §1
Mu-type opioid receptor (Rattus norvegicus), sequence (P33535 whole entry): as the sequence (P33535 whole entry) above

[9] = biological target: Delta-type opioid receptor (Mus musculus, UniProt P32300); assay: Activity at delta opioid receptor in ICR mouse by MVD assay; type: functional, tissue-based
Delta-type opioid receptor (Mus musculus, UniProt P32300), sequence (P32300 whole entry): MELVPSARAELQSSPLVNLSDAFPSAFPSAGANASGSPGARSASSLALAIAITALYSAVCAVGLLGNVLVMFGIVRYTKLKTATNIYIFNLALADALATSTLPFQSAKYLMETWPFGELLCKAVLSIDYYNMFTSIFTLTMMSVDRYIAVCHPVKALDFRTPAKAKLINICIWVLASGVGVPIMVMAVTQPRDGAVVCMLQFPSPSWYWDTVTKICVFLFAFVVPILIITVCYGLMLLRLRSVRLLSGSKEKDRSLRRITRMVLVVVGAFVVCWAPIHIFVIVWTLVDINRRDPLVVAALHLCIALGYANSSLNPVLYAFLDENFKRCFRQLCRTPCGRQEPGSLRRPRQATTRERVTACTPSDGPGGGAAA
How it was run: (§3)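 Electrically stimulated isolated tissue; value is concentration giving 50% inhibition of muscle contraction.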

[10] = biological target: Mu-type opioid receptor (Cavia porcellus, UniProt P97266); assay: Activity at mu opioid receptor assessed as contraction of electrically-stimulated Hartley guinea pig ileum; type: functional, tissue-based; how it was run: as §3
Mu-type opioid receptor (Cavia porcellus, UniProt P97266), sequence (P97266 whole entry): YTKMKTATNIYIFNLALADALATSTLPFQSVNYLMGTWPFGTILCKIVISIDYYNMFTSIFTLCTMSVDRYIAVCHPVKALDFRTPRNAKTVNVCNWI

Row | SMILES | EC50 [1] | Log IC50 [1] | Ki [2] | Log IC50 [3] | Log IC50 ([4]; cho) | Ki [5] | Ki [6] | IC50 [7] | Ki [7] | IC50 [2] | EC50 [3] | Emax [3] | IC50 [3] | Emax [8] | log EC50 [4] | IC50 [9] | IC50 [10] | other results
1 | CCCC[C@H](NC(=O)[C@H](N)Cc1c[nH]c2ccccc12)C(=O)N[C@@H](CC(=O)O)C(=O)N[C@@H](Cc1ccccc1)C(=O)NNC(=O)[C@H](Cc1ccccc1)NC(=O)CNC(=O)[C@@H](C)NC(=O)[C@@H](N)Cc1ccc(O)cc1 | 4.6 nM | -8.34 | 0.5 nM | -8.02 | -8.02 |  |  |  |  |  |  |  |  |  |  |  |  | EC50 ([4]; cho): 96 nM
2 | CCCC[C@@H](NC(=O)[C@@H](CC(=O)O)NC(=O)[C@@H](Cc1ccccc1)NC(=O)OC(C)(C)C)C(=O)N[C@@H](Cc1cc2ccccc2[nH]1)C(=O)NNC(=O)[C@H](Cc1ccccc1)NC(=O)CNC(=O)[C@@H](C)NC(=O)[C@@H](N)Cc1ccc(O)cc1 |  |  | 56 nM |  |  | 130 nM | 1100 nM | 9.12 nM | 3.9 nM | 132 nM | 13 nM | 99% | 12.3 nM | 71% | -6.76 | 18 nM | 530 nM | IC50 [5]: 132 nM; IC50 [6]: 1100 nM
3 | CCCC[C@H](NC(=O)[C@H](N)Cc1cc2ccccc2[nH]1)C(=O)N[C@@H](CC(=O)O)C(=O)N[C@@H](Cc1ccccc1)C(=O)NNC(=O)[C@H](Cc1ccccc1)NC(=O)CNC(=O)[C@@H](C)NC(=O)[C@@H](N)Cc1ccc(O)cc1 |  |  |  |  |  |  |  |  |  |  |  | 64% |  | 82% |  |  |  | 
4 | CCCC[C@H](NC(=O)[C@@H](Cc1c[nH]c2ccccc12)NC(=O)OC(C)(C)C)C(=O)N[C@@H](CC(=O)O)C(=O)N[C@@H](Cc1ccccc1)C(=O)NNC(=O)[C@H](Cc1ccccc1)NC(=O)CNC(=O)[C@@H](C)NC(=O)[C@@H](N)Cc1ccc(O)cc1 | 16 nM | -7.8 |  | -7.13 | -6.69 |  |  |  |  |  |  |  |  |  |  |  |  | 
5 | CCCC[C@H](NC(=O)[C@@H](Cc1cc2ccccc2[nH]1)NC(=O)OC(C)(C)C)C(=O)N[C@@H](CC(=O)O)C(=O)N[C@@H](Cc1ccccc1)C(=O)NNC(=O)[C@H](Cc1ccccc1)NC(=O)CNC(=O)[C@@H](C)NC(=O)[C@@H](N)Cc1ccc(O)cc1 |  |  |  |  |  |  |  |  |  |  |  | 100% |  | 170% |  |  |  | 
6 | CCCC[C@@H](NC(=O)[C@H](Cc1cc2ccccc2[nH]1)NC(=O)OC(C)(C)C)C(=O)N[C@H](CC(=O)O)C(=O)N[C@H](Cc1ccccc1)C(=O)NNC(=O)[C@H](Cc1ccccc1)NC(=O)CNC(=O)[C@@H](C)NC(=O)[C@@H](N)Cc1ccc(O)cc1 |  |  | 34 nM |  |  | 8300 nM | > 10000 nM | 16.2 nM | 6.9 nM | 79.4 nM | 8.4 nM | 93% | 8.32 nM | 106% | -8.9 | 31 nM | 210 nM | EC50 [4]: 1.3 nM
